Series [1] is filed under the species Rattus norvegicus. Briefly: animal or person. The conditions noted are these: Wistar, po, read-out: INH.
For series [2], the species on record is Rattus norvegicus. Briefly: animal or person. The conditions noted are these: Wistar, po, read-out: INH. This is another data set of the same source.
For series [3], the species on record is Rattus norvegicus. Briefly: animal or person. The conditions noted are these: Wistar, po, read-out: INH. This is another data set of the same source.
The species entered for series [4] is Rattus norvegicus. Briefly: animal or person. The conditions noted are these: Wistar, po, read-out: INH. This is another data set of the same source.
Series [5] is filed under the species Rattus norvegicus. Briefly: animal or person. The conditions noted are these: Wistar, po, read-out: INH. The source holds these as a separate data set.
For series [6], the species on record is Rattus norvegicus. Briefly: animal or person. The conditions noted are these: Wistar, po, read-out: INH. This is another data set of the same source.
Series [7] in a line: Chemical stability in HCl buffer of pH 1.2 simulating gastric fluid. The conditions noted are these: simulated gi fluid. Type of series: physicochemical. Summed up:
(§1)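 Hydrolysis run in pH 1.2 HCl buffer or pH 7.4 phosphate buffer, each with 1% Tween 20 and ionic strength 0.2 (KCl). Started by adding 200 µL of a 3 mg/mL methanol or acetonitrile stock to 9.8 mL of prewarmed buffer, held at 37 °C. Aliquots (20 µL) taken over time; remaining ester measured by HPLC.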

A short description of series [8]: Chemical stability in phosphate buffer of pH 7.4 simulating intestinal fluid. Type of series: physicochemical. The conditions noted are these: simulated gi fluid. The procedure, abridged:
as §1

For a further series, the species on record is Homo sapiens. Briefly: Stability in human plasma assessed as hydrolysis half life.
Series [9] has as its system Rattus norvegicus. Briefly: Gastrointestinal toxicity in Wistar rat assessed as complete damage of mucosal layer and ulceration of submucosal cells at dose equivalent to 150 mg/kg of ibuprofen, po after 24 hrs by electron microscopy. The conditions noted are these: in vivo. More on the design: dose 150 mg/kg, route oral. Type of series: organism-based, Submucosa. Summed up:
(§2)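 Male Wistar rats (150–200 g), three per group, fasted 12 h with water available. Given a daily oral dose in 0.5% CMC (1 mL suspension) for four successive days; control group got vehicle. Food withheld until 24 h after the last dose, then rats killed. Stomachs opened along the greater curvature, rinsed in saline, and random specimens examined by scanning electron microscopy after glutaraldehyde/osmium fixation, ethanol dehydration and amyl acetate.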

Series [10] concerns Rattus norvegicus. Briefly: Antiinflammatory activity in Wistar rat assessed as inhibition of carrageenan-induced paw edema at 150 mg/kg, po administered 30 mins before carrageenan challenge measured after 2 hrs. Type of series: functional. The procedure, abridged: (§3)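 Rats dosed orally with a suspension in 0.5% w/v aqueous carboxymethyl cellulose; controls got vehicle alone. 30 min later, 0.1 mL of fresh 1% carrageenan in normal saline injected subplantar into the right hind paw. Paw thickness measured by skin caliper at 0.5, 1, 2, 3, 4 and 5 h. % edema inhibition = [(VR−VL)control − (VR−VL)treated]/(VR−VL)control × 100. Values are means ± SEM.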
A general note: In the carrageenan paw model, swelling and tenderness develop within hours.

Series [11] has as its system Rattus norvegicus. Kind of series: Antiinflammatory activity in Wistar rat assessed as inhibition of carrageenan-induced paw edema at 150 mg/kg, po administered 30 mins before carrageenan challenge measured after 4 hrs. Type of series: functional. Summed up:
as §3

Series [12] deals with Rattus norvegicus. Kind of series: Antiinflammatory activity in Wistar rat assessed as inhibition of carrageenan-induced paw edema at 150 mg/kg, po administered 30 mins before carrageenan challenge measured after 3 hrs. Type of series: functional. Summed up:
as §3

The subject of series [13] is Rattus norvegicus. Kind of series: Antiinflammatory activity in Wistar rat assessed as inhibition of carrageenan-induced paw edema at 150 mg/kg, po administered 30 mins before carrageenan challenge measured after 0.5 hrs. Type of series: functional. The procedure, abridged: as §3
In series [14] the test system is Rattus norvegicus. Briefly: Antiinflammatory activity in Wistar rat assessed as inhibition of carrageenan-induced paw edema at 150 mg/kg, po administered 30 mins before carrageenan challenge measured after 1 hr. Type of series: functional. The procedure, abridged:
as §3

Series [15] deals with Rattus norvegicus. Briefly: Antiinflammatory activity in Wistar rat assessed as inhibition of carrageenan-induced paw edema at 150 mg/kg, po administered 30 mins before carrageenan challenge measured after 5 hrs. Type of series: functional. The procedure, abridged: as §3
Series [16] has as its system Rattus norvegicus. Briefly: Gastrointestinal toxicity in Wistar rat assessed as complete damage of mucosal layer and ulceration of submucosal cells at 150 mg/kg, po after 24 hrs by electron microscopy. Type of series: organism-based, Submucosa. More on the design: dose 150 mg/kg, route oral. The conditions noted are these: in vivo. Summed up: as §2
In series [17] the test system is Rattus norvegicus. Briefly: Antiinflammatory activity in Wistar rat assessed as inhibition of carrageenan-induced paw edema at 20 mg/kg, po administered 30 mins before carrageenan challenge measured after 2 hrs. Type of series: functional. The procedure, abridged:
as §3

Series [18] deals with Rattus norvegicus. Briefly: Antiinflammatory activity in Wistar rat assessed as inhibition of carrageenan-induced paw edema at 20 mg/kg, po administered 30 mins before carrageenan challenge measured after 1 hr. Type of series: functional. Summed up:
as §3

The test system of series [19] is Rattus norvegicus. Briefly: Antiinflammatory activity in Wistar rat assessed as inhibition of carrageenan-induced paw edema at 20 mg/kg, po administered 30 mins before carrageenan challenge measured after 0.5 hrs. Type of series: functional. The procedure, abridged:
as §3

Series [20] relates to Rattus norvegicus. Kind of series: Antiinflammatory activity in Wistar rat assessed as inhibition of carrageenan-induced paw edema at 20 mg/kg, po administered 30 mins before carrageenan challenge measured after 4 hrs. Type of series: functional. Summed up: as §3
Series [21] deals with Rattus norvegicus. Briefly: Antiinflammatory activity in Wistar rat assessed as inhibition of carrageenan-induced paw edema at 20 mg/kg, po administered 30 mins before carrageenan challenge measured after 5 hrs. Type of series: functional. The procedure, abridged: as §3
Series [22] concerns Rattus norvegicus. Kind of series: Antiinflammatory activity in Wistar rat assessed as inhibition of carrageenan-induced paw edema at 20 mg/kg, po administered 30 mins before carrageenan challenge measured after 3 hrs. Type of series: functional. The procedure, abridged: as §3

Each structure is given as a SMILES string.

In the case of `COc1ccc2cc([C@H](C)C(=O)O)ccc2c1` [NAPROXEN], the inhibition in vivo at 40 mg/kg was 46.9% in the series listed under Rattus norvegicus [1]; 9.4% in the series filed under Rattus norvegicus [2]; 37.5% in the series listed under Rattus norvegicus [3]; 28.1% in the series filed under Rattus norvegicus [4]; 18.8% in the series filed under Rattus norvegicus [5]; 16.3% in the series filed under Rattus norvegicus [6].
As for `CC(C)Cc1ccc(C(C)C(=O)OCn2c(=O)oc3ccc(Cl)cc32)cc1` (stereo not drawn), the values for the Stability entry in series [7] and in [8] were “Stable” and 1 days, respectively. The half-life in the series listed under Homo sapiens came out at 37 min. Also, the Activity result with Rattus norvegicus [9] was “Non-toxic”.
Turning to `COc1ccc2cc(C(C)C(=O)OCn3c(=O)oc4ccc(Cl)cc43)ccc2c1` (stereo not drawn), the Stability result in series [7] was “Stable”; in series [8], 1 days. In the series listed under Homo sapiens, the half-life was 34 min.
Turning to `Cc1cccc(Nc2ccccc2C(=O)OCn2c(=O)oc3ccc(Cl)cc32)c1C`, the results for the Stability result in series [7] and in series [8] were “Stable” and 1 days, respectively.
On to `CC(C)Cc1ccc(C(C)C(=O)O)cc1` (stereo not drawn) [IBUPROFEN], for which the inhibition in vivo at 150 mg/kg with Rattus norvegicus [10] is 45.8%; in the series on Rattus norvegicus [11] it was 50%; in the series on Rattus norvegicus [12] it was 62.5%; with Rattus norvegicus [13], 16.7%; in the series with Rattus norvegicus [14], 16.7%; in the series on Rattus norvegicus [15], 41.7%. Also, the Activity result with Rattus norvegicus [16] was “Toxic”.
For `Cc1cccc(Nc2ccccc2C(=O)O)c1C` [MEFENAMIC ACID], the inhibition in vivo at 20 mg/kg with Rattus norvegicus [17] was 33.3%; in the series with Rattus norvegicus [18], 18.3%; in the series on Rattus norvegicus [19], 16.7%; in the series with Rattus norvegicus [20], 45.8%; with Rattus norvegicus [21], 33.3%; in the series on Rattus norvegicus [22] it was 41.7%.

Broadly, the half-life is how long it takes for the measured level to halve.

The values above are taken from ChEMBL document CHEMBL1153017 (Bioorg Med Chem, 2009).
